Assay results: ChEMBL document CHEMBL1126988, “Quinolone antibacterials containing the new 7-[3-(1-aminoethyl)-1- pyrrolidinyl] side chain: the effects of the 1-aminoethyl moiety and its stereochemical configurations on potency and in vivo efficacy” (J Med Chem, 1993)
Converted amounts (≈) assume the structure as drawn.

Legend:
[1] = test system: Escherichia coli; test: Antibacterial activity in vitro against Escherichia coli Vogel; format: functional
How it was run: (§1)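 Standard microtitration broth assay against a panel of 10 Gram-positive and Gram-negative organisms. MIC read in µg/mL and averaged over multiple experiments.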

[2] = test system: Enterobacter cloacae; test: Minimum inhibitory concentration in vitro against Enterobacter cloacae MA 2646; format: functional
[3] = test system: Enterococcus faecalis; test: Minimum inhibitory concentration was evaluated in vitro against Enterococcus faecalis MGH-2; format: functional; how it was run: as §1
[4] = test system: Klebsiella pneumoniae; test: Minimum inhibitory concentration was evaluated in vitro against Klebsiella pneumoniae MGH2; format: functional; how it was run: as §1
[5] = test system: Providencia rettgeri; test: Minimum inhibitory concentration was evaluated in vitro against Providencia rettgeri M1771; format: functional; how it was run: as §1
[6] = test system: Pseudomonas aeruginosa; test: Minimum inhibitory concentration was evaluated in vitro against Pseudomonas aeruginosa UI-18; format: functional; how it was run: as §1
[7] = test system: Staphylococcus aureus; test: Minimum inhibitory concentration was evaluated in vitro against Staphylococcus aureus H 228; format: functional; how it was run: as §1
[8] = test system: Staphylococcus aureus; test: Minimum inhibitory concentration was evaluated in vitro against Staphylococcus aureus UC 76; format: functional; how it was run: as §1
[9] = test system: Streptococcus pneumoniae; test: Minimum inhibitory concentration was evaluated in vitro against Streptococcus pneumoniae SV-1; format: functional; how it was run: as §1
[10] = test system: Streptococcus pyogenes; test: Antibacterial activity measured as mouse protection against Streptococcus pyogenes C 203 after subcutaneous administration; format: functional; conditions: for ED50: Streptococcus pyogenes, C 203, sc, read-out: PD50
[11] = Clonogenic cytotoxicity against hamster V-79 cells; format: functional, Cricetulus griseus, V79
How it was run: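 Chinese hamster V-79 cells grown overnight, then drug-treated for 3 h at 37 °C. Medium is replaced with fresh medium and cells are incubated 5 days to allow colony formation. IC50 (µg/mL) is the concentration inhibiting colony formation by 50% relative to control.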

[12] = test system: Streptococcus pyogenes; test: Compounds were evaluated in vivo for antibacterial activity for mouse protection against Streptococcus pyogenes C 203 after oral administration; format: functional; conditions: for ED50: Streptococcus pyogenes, C 203, po, read-out: PD50
[13] = test system: Streptococcus pyogenes; test: Minimum inhibitory concentration was evaluated in vitro against Streptococcus pyogenes C 203; format: functional; how it was run: as §1
[14] = organism: Mus musculus; test: Compounds were evaluated for phototoxicity no-effect dose in mouse; format: functional
How it was run: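 Depilated female CD-1 mice, five per dose plus controls. Animals are dosed orally and then exposed daily to UV-A (320–400 nm) for 3 h, for up to 4 days or until a definite positive response. Redness or erythema relative to controls, read 24 h after irradiation, counts as positive. Reported as the highest dose with no effect (mg/kg).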

[15] = test system: Escherichia coli; test: Antibacterial activity against Escherichia coli Vogel after oral administration in mouse; format: functional; conditions: Escherichia coli, po; read-out: PD50
[16] = test system: Escherichia coli; test: Antibacterial activity against Escherichia coli Vogel after subcutaneous administration in mouse; format: functional; conditions: Escherichia coli, sc; read-out: PD50
[17] = Escherichia coli, read-out: MIC
[18] = Enterobacter cloacae, read-out: MIC
[19] = Enterococcus faecalis, read-out: MIC
[20] = Klebsiella pneumoniae, read-out: MIC
[21] = Providencia rettgeri, read-out: MIC
[22] = Pseudomonas aeruginosa, read-out: MIC
[23] = Staphylococcus aureus, read-out: MIC
[24] = Streptococcus pneumoniae, read-out: MIC
[25] = Streptococcus pyogenes, read-out: MIC

SMILES	MIC [1, 17]	MIC [2, 18]	MIC [3, 19]	MIC [4, 20]	MIC [5, 21]	MIC [6, 22]	MIC [7, 23]	MIC [8, 23]	MIC [9, 24]	ED50 [10]	Cytotoxicity [11]	ED50 [12]	MIC [13, 25]	ED50 [15]	ED50 [16]	further results
COc1c(N2CC[C@@H]([C@@H](C)N)C2)c(F)cc2c(=O)c(C(=O)O)cn(C3CC3)c12	0.05 mg/L (≈ 0.128 µM)	0.05 mg/L (≈ 0.128 µM)	0.025 mg/L (≈ 0.0642 µM)	0.1 mg/L (≈ 0.257 µM)	0.2 mg/L (≈ 0.514 µM)	0.8 mg/L (≈ 2.05 µM)	0.025 mg/L (≈ 0.0642 µM)	0.003 mg/L (≈ 0.0077 µM)	0.013 mg/L (≈ 0.0334 µM)	1 mg/kg	41 µg/mL	6 mg/kg	0.013 mg/L (≈ 0.0334 µM)	–	–	–
CC(N)C1CCN(c2c(F)cc3c(=O)c(C(=O)O)cn(C4CC4)c3c2C(F)(F)F)C1 (racemic)	–	–	–	–	–	–	–	–	–	–	19 µg/mL	–	–	–	–	MIC [1]: 0.2 mg/L (≈ 0.468 µM); MIC [2]: 0.2 mg/L (≈ 0.468 µM); MIC [3]: 0.025 mg/L (≈ 0.0585 µM); MIC [4]: 0.2 mg/L (≈ 0.468 µM); Dose [14]: >100 mg/kg; MIC [5]: 0.4 mg/L (≈ 0.936 µM); MIC [6]: 1.6 mg/L (≈ 3.74 µM); MIC [7]: 0.013 mg/L (≈ 0.0304 µM); MIC [8]: 0.006 mg/L (≈ 0.014 µM); MIC [9]: 0.006 mg/L (≈ 0.014 µM); PD50 [10]: 0.3 mg/kg; PD50 [12]: 0.7 mg/kg; MIC [13]: 0.006 mg/L (≈ 0.014 µM)
Nc1c(F)c(N2CCC(N)C2)c(F)c2c1c(=O)c(C(=O)O)cn2C1CC1 (stereo not drawn)	0.006 mg/L (≈ 0.0165 µM)	0.013 mg/L (≈ 0.0357 µM)	0.025 mg/L (≈ 0.0686 µM)	0.006 mg/L (≈ 0.0165 µM)	0.025 mg/L (≈ 0.0686 µM)	0.05 mg/L (≈ 0.137 µM)	0.013 mg/L (≈ 0.0357 µM)	0.006 mg/L (≈ 0.0165 µM)	0.006 mg/L (≈ 0.0165 µM)	8 mg/kg	15 µg/mL	28 mg/kg	0.025 mg/L (≈ 0.0686 µM)	1 mg/kg	0.3 mg/kg	Dose [14]: 55 mg/kg
NCC1CCN(c2c(F)c(N)c3c(=O)c(C(=O)O)cn(C4CC4)c3c2F)C1 (stereo not drawn)	0.013 mg/L (≈ 0.0344 µM)	0.025 mg/L (≈ 0.0661 µM)	0.013 mg/L (≈ 0.0344 µM)	0.025 mg/L (≈ 0.0661 µM)	0.05 mg/L (≈ 0.132 µM)	0.1 mg/L (≈ 0.264 µM)	0.006 mg/L (≈ 0.0159 µM)	0.003 mg/L (≈ 0.00793 µM)	0.003 mg/L (≈ 0.00793 µM)	0.6 mg/kg	–	11 mg/kg	0.003 mg/L (≈ 0.00793 µM)	12 mg/kg	1 mg/kg	–
CCN[C@H](C)[C@H]1CCN(c2c(F)c(N)c3c(=O)c(C(=O)O)cn(C4CC4)c3c2F)C1 (racemic)	0.025 mg/L (≈ 0.0595 µM)	0.025 mg/L (≈ 0.0595 µM)	0.013 mg/L (≈ 0.0309 µM)	0.05 mg/L (≈ 0.119 µM)	0.1 mg/L (≈ 0.238 µM)	0.8 mg/L (≈ 1.9 µM)	0.003 mg/L (≈ 0.00714 µM)	0.003 mg/L (≈ 0.00714 µM)	0.003 mg/L (≈ 0.00714 µM)	0.3 mg/kg	42 µg/mL	0.3 mg/kg	0.003 mg/L (≈ 0.00714 µM)	2 mg/kg	1 mg/kg	–
CCN[C@H](C)[C@@H]1CCN(c2c(F)c(N)c3c(=O)c(C(=O)O)cn(C4CC4)c3c2F)C1	0.05 mg/L (≈ 0.119 µM)	0.1 mg/L (≈ 0.238 µM)	0.025 mg/L (≈ 0.0595 µM)	0.1 mg/L (≈ 0.238 µM)	0.2 mg/L (≈ 0.476 µM)	1.6 mg/L (≈ 3.81 µM)	0.006 mg/L (≈ 0.0143 µM)	0.003 mg/L (≈ 0.00714 µM)	0.003 mg/L (≈ 0.00714 µM)	0.5 mg/kg	15 µg/mL	1 mg/kg	0.003 mg/L (≈ 0.00714 µM)	–	–	–
CCN[C@H](C)[C@@H]1CCN(c2nc3c(cc2F)c(=O)c(C(=O)O)cn3C2CC2)C1	0.1 mg/L (≈ 0.257 µM)	0.4 mg/L (≈ 1.03 µM)	0.05 mg/L (≈ 0.129 µM)	0.2 mg/L (≈ 0.515 µM)	1.6 mg/L (≈ 4.12 µM)	1.6 mg/L (≈ 4.12 µM)	0.05 mg/L (≈ 0.129 µM)	0.025 mg/L (≈ 0.0644 µM)	0.025 mg/L (≈ 0.0644 µM)	4 mg/kg	87 µg/mL	6 mg/kg	0.05 mg/L (≈ 0.129 µM)	7 mg/kg	6 mg/kg	–
CCN[C@H](C)[C@H]1CCN(c2cc3c(cc2F)c(=O)c(C(=O)O)cn3C2CC2)C1 (mixture of isomers; form 2)	0.2 mg/L	0.2 mg/L	–	0.4 mg/L	0.8 mg/L	6.3 mg/L	–	–	–	1 mg/kg	–	8 mg/kg	–	13 mg/kg	2 mg/kg	MIC [3]: 0.1 mg/L; MIC [7]: 0.1 mg/L; MIC [8]: 0.025 mg/L; MIC [9]: 0.05 mg/L; MIC [13]: 0.05 mg/L
NCC1CCN(c2c(F)cc3c(=O)c(C(=O)O)cn(C4CC4)c3c2F)C1 (stereo not drawn)	0.025 mg/L (≈ 0.0688 µM)	0.013 mg/L (≈ 0.0358 µM)	0.013 mg/L (≈ 0.0358 µM)	0.05 mg/L (≈ 0.138 µM)	0.1 mg/L (≈ 0.275 µM)	0.2 mg/L (≈ 0.55 µM)	0.013 mg/L (≈ 0.0358 µM)	0.003 mg/L (≈ 0.00826 µM)	0.006 mg/L (≈ 0.0165 µM)	0.4 mg/kg	–	4 mg/kg	0.003 mg/L (≈ 0.00826 µM)	6 mg/kg	1 mg/kg	–
